Experimental data pooled from the literature.
MRGPRX2: Mas-related G-protein coupled receptor member X2 (MRGPRX2, Homo sapiens, UniProt Q96LB1)
CYP17A1: Steroid 17-alpha-hydroxylase/17,20 lyase (CYP17A1, Homo sapiens, UniProt P05093)

SMILES | target | test | conditions | endpoint | value
C[C@@H](O)[C@@H]1NC(=O)[C@H](CCCCN)NC(=O)[C@H](Cc2c[nH]c3ccccc23)NC(=O)[C@H](Cc2ccccc2)NC(=O)[C@H](Cc2ccccc2)NC(=O)[C@H](CC(N)=O)NC(=O)[C@H](CCCCN)NC(=O)[C@@H](NC(=O)[C@@H]2CCCN2)CSSC[C@@H](C(=O)N[C@@H](CCCCN)C(=O)O)NC(=O)[C@H](CO)NC(=O)[C@H](CO)NC(=O)[C@H](Cc2ccccc2)NC1=O | MRGPRX2 | calcium signal, agonist | – | EC50 | 79.4 nM
C/C(=C\[N+](=O)[O-])c1ccccc1 | OYE1 (Saccharomyces pastorianus, UniProt Q02899) | binding, absorbance | – | Kd | 170000 nM
CCCc1cc(C)[nH]c(=O)c1CNC(=O)c1cc(-c2ccc(N3CCN(CCCCc4cn(CCN5C(=O)\C(=C/C=C/C=C6/N(CCC(=O)OCOC(C)=O)c7ccc(C(=O)OCOC(C)=O)cc7C6(C)C)C(=O)N(CC)C5=O)nn4)CC3)nc2)cc2c1cnn2C(C)C | Histone-lysine N-methyltransferase EZH2 (EZH2, Homo sapiens, UniProt Q15910) | enzyme activity, inhibitor, radiometric | – | IC50 | 21 nM
CC(=O)[C@H]1CC[C@H]2[C@@H]3CCC4=CC(=O)CC[C@]4(C)[C@H]3CC[C@]12C | CYP17A1 | binding, absorbance | – | Kd | 740 nM
CC(C)C[C@H](NC(=O)[C@H](Cc1ccccc1)NC(=O)c1cnccn1)B(O)O | Cathepsin G (CTSG, Homo sapiens, UniProt P08311) | enzyme activity, inhibitor | – | IC50 | 36000 nM
Cc1c(Cc2cccc(N(C)S(=O)(=O)CCCN3CCN(c4ccc(Nc5c(C(N)=O)cnc6ccc(-c7cnc8ccccc8c7)cc56)cc4C(F)(F)F)CC3)c2)c(=O)oc2cc(OC(=O)N(C)C)ccc12 | Dual specificity mitogen-activated protein kinase kinase 1 (MAP2K1, Homo sapiens, UniProt Q02750) | enzyme activity, inhibitor, mobility shift | – | IC50 | 4970 nM
COC(=O)Nc1nc2cc(C(=O)c3ccc(F)cc3)ccc2[nH]1 | Vascular endothelial growth factor receptor 2 (KDR, Homo sapiens, UniProt P35968) | enzyme activity, inhibitor, TR-FRET | – | IC50 | 470 nM
COc1cc(C(=O)N2CC[C@@H](O)[C@@H](N)C2)cc2nc(-c3cc4ccccc4n3CC3CC3)n(C)c12 | Vasopressin V1a receptor (AVPR1A, Homo sapiens, UniProt P37288) | calcium signal, antagonist, fluorescence | – | IC50 | 25100 nM
Nc1ncc(-c2nc(N3CCOCC3)nc(N3CCOCC3)n2)c(C(F)F)n1 | Phosphatidylinositol 4,5-bisphosphate 3-kinase catalytic subunit alpha isoform (PIK3CA, Homo sapiens, UniProt P42336) | ligand displacement, TR-FRET | – | IC50 | 21.9 nM
NC(=O)[C@@H]1CCCN1C(=O)[C@H](CCC(=O)O)NC(=O)[C@@H]1CCC(=O)N1 | MRGPRX2 | calcium signal, agonist | – | EC50 | > 20000 nM
CC(=O)C1=CC[C@H]2[C@@H]3CCC4=CC(=O)CC[C@]4(C)[C@H]3CC[C@]12C | CYP17A1 | binding, absorbance | – | Kd | 540 nM
C/C=C1\NC(=O)[C@H](C)NC(=O)[C@@H](NC(=O)[C@@H](Cc2ccc(O)cc2)NC(=O)[C@@H](NC(=O)/C(C)=C/C)C(C)C)[C@@H](C)OC(=O)[C@H](CC[S+](C)[O-])NC(=O)[C@@H](CCC(=O)O)NC1=O (stereo partly drawn) | Chymotrypsin-like elastase family member 1 (CELA1, Sus scrofa, UniProt P00772) | enzyme activity, inhibitor, absorbance | – | IC50 | 7280 nM
CC(C)=CCc1c(O)cc2c(c1O)C(=O)C[C@@H](c1ccc(O)cc1)O2 | Cytochrome P450 1A1 (CYP1A1, Homo sapiens, UniProt P04798) | enzyme activity, inhibitor, fluorescence | 15 min, pH 7.4 | Ki | 590 nM
CC[C@H](C)[C@H](NC(=O)[C@@H]1CCCN1C(C)=O)C(=O)N[C@@H](CCC(=O)O)C(=O)N[C@H](C(=O)N[C@@H](CS)C(=O)N[C@@H](CCSC)C(=O)N[C@@H](Cc1ccc(O)cc1)C(=O)N[C@@H](CCCNC(=N)N)C(=O)N[C@@H](CCC(=O)O)C(=O)N1CCC[C@H]1C(N)=O)C(C)C | MRGPRX2 | calcium signal, agonist | – | EC50 | > 20000 nM
Cc1cc2c(cc1Br)NC(=O)/C2=N/N=C1/C(=O)Nc2cc(Br)c(C)cc21 | Glycogen synthase kinase-3 beta (GSK3B, Homo sapiens, UniProt P49841) | enzyme activity, inhibitor | – | IC50 | ~0.03 nM
